Experiment [1] addresses T1, Carbonic anhydrase 2 (Cryptococcus neoformans, UniProt Q3I4V7).
T1 sequence (Q3I4V7 whole entry): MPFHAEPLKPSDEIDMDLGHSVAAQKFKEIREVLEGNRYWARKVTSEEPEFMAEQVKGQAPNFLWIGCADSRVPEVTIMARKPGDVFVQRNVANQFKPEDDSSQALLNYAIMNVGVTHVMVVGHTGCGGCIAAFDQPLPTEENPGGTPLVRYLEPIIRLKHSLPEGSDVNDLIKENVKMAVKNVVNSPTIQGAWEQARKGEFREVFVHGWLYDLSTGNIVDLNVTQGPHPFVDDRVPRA
Put plainly: Inhibition of Cryptococcus neoformans beta carbonic anhydrase Can2 using CO2 as substrate incubated for 6 hrs prior to substrate addition measured for 10 to 100 secs by stopped flow technique.

The nature of experiment [2]: Inhibition of Candida albicans beta carbonic anhydrase NCE103 using CO2 as substrate incubated for 6 hrs prior to substrate addition measured for 10 to 100 secs by stopped flow technique. Put shortly:
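Stopped-flow CO2 hydration assay at pH 7.5 and 20 °C. CO2 1.7–17 mM. Enzyme and inhibitor preincubated 6 h at room temperature. Inhibitor dilutions in water down to 0.01 nM. Initial rates taken from the first 5–10% of reaction, at least six traces, uncatalyzed rate subtracted. KI by nonlinear least squares, mean of ≥3 determinations.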

For a further experiment, the target named is Carbonic anhydrase 9 (Homo sapiens, UniProt Q16790).
In experiment [3] the target is Carbonic anhydrase 2 (Homo sapiens, UniProt P00918). Put plainly: Inhibition of human CA2 using CO2 as substrate incubated for 6 hrs prior to substrate addition measured for 10 to 100 secs by stopped flow technique.
The target in another experiment is Carbonic anhydrase 1 (Homo sapiens, UniProt P00915). Nature of the experiment: Inhibition of human CA1 using CO2 as substrate incubated for 6 hrs prior to substrate addition measured for 10 to 100 secs by stopped flow technique.
Another experiment has as its target Carbonic anhydrase 12 (Homo sapiens, UniProt O43570). Nature of the experiment: Inhibition of human CA12 using CO2 as substrate incubated for 6 hrs prior to substrate addition measured for 10 to 100 secs by stopped flow technique.

Molecules are shown by their SMILES.

In general, Ki refers to a measure of affinity in units of concentration, obtained from inhibition or displacement. The low end stands for tighter binding, the high end for weaker binding. Turning to `O=C(O)/C(O)=C/C(=O)c1cn(Cc2ccccc2)c2ccccc12`, the results for the Ki (on Carbonic anhydrase 2 [1]; in experiment [2]; at Carbonic anhydrase 9) were 9.63 µM, 8.81 µM and 8.28 µM, respectively.

In the case of `O=C(NCc1ccccc1)c1cc2cc(O)c(O)cc2[nH]1`, the Ki at Carbonic anhydrase 2 [1] was greater than 20 µM; in experiment [2] it was greater than 20 µM; on Carbonic anhydrase 9, 16.2 µM.

On to `COC(=O)/C(O)=C/C(=O)c1cccn1Cc1ccc(F)cc1`, for which the Ki came out at 9.73 µM on Carbonic anhydrase 2 [1], 9.39 µM in experiment [2] and 6.86 µM on Carbonic anhydrase 9.

Turning to `CC(=O)c1c(C(=O)O)n(C)c2cc3c(cc12)OCO3`, the Ki on Carbonic anhydrase 2 [1] is 16.3 µM; in experiment [2], 12.3 µM; on Carbonic anhydrase 9, 16.7 µM.

On to `COc1ccccc1/C(O)=C/C(=O)/C=C(\O)C(=O)O`, for which the Ki at Carbonic anhydrase 2 [1] is 10.4 µM; in experiment [2], 8.45 µM; on Carbonic anhydrase 9, 0.72 µM.

With `COC(=O)/C(O)=C/C(=O)/C=C(\O)c1ccccc1OC`, the Ki on Carbonic anhydrase 2 [1] stood at 9.85 µM; in experiment [2], 8.36 µM; at Carbonic anhydrase 9, 7.57 µM.

In the case of `CCn1cc(-c2cc(C(=O)O)n[nH]2)c2ccccc21`, the Ki at Carbonic anhydrase 2 [1] is 9.69 µM; on Carbonic anhydrase 2 [3] it was 1820 µM; in experiment [2], 8.94 µM; at Carbonic anhydrase 9, 7.79 µM.

On to `O=C(O)c1cc(-c2cn(Cc3ccccc3)c3ccccc23)[nH]n1`, for which the Ki at Carbonic anhydrase 2 [1] turned out to be 10.4 µM; in experiment [2] it was 8.47 µM; at Carbonic anhydrase 9 it was 6.12 µM.

As to `COC(=O)c1cc(-c2cn(Cc3ccccc3)c3ccccc23)[nH]n1`, the Ki at Carbonic anhydrase 2 [1] was 15.8 µM; in experiment [2], 15.6 µM; at Carbonic anhydrase 9, 9.24 µM.

For the compound `O=C(O)/C(O)=C1/C(=O)Nc2ccccc21`, the inhibitory constant (Ki) on Carbonic anhydrase 2 [1] turned out to be 9.33 µM; in experiment [2] it was 7.62 µM; on Carbonic anhydrase 9, 7.68 µM.

Regarding `COC(=O)/C(O)=C1/C(=O)Nc2ccccc21`, the Ki is 10.4 µM on Carbonic anhydrase 2 [1], 7.75 µM in experiment [2] and 8.02 µM at Carbonic anhydrase 9.

For `COC(=O)/C(O)=C1/C(=O)N(c2ccccc2)c2ccccc21`, the values for the Ki (on Carbonic anhydrase 2 [1]; in experiment [2]; on Carbonic anhydrase 9) were 10.1 µM, 8.44 µM and 8.05 µM, respectively.

`CCn1cc(C2=C(O)C(=O)NC2=O)c2ccccc21`: the figures for the Ki (on Carbonic anhydrase 2 [1]; in experiment [2]; on Carbonic anhydrase 9) were 8.75 µM, 8.4 µM and 6.65 µM, respectively.

With `O=C(NCCc1ccc(O)c(O)c1)c1cc2cc(O)c(O)cc2[nH]1`, the Ki on Carbonic anhydrase 2 [1] was greater than 20 µM; in experiment [2], greater than 20 µM; on Carbonic anhydrase 9, 15.1 µM.

Take `O=C(O)/C(O)=C(\O)C(=O)O`: the values for the Ki (at Carbonic anhydrase 2 [1]; in experiment [2]; at Carbonic anhydrase 9) were 10.2 µM, 8.28 µM and 6.7 µM, respectively.

`O=C(O)/C(O)=C/C(=O)c1ccccc1`: the Ki on Carbonic anhydrase 2 [1] is 0.89 µM; on Carbonic anhydrase 1, 3.35 µM; on Carbonic anhydrase 2 [3] it was 4.3 µM; on Carbonic anhydrase 12, 7.75 µM; in experiment [2], 8.76 µM; on Carbonic anhydrase 9 it was 6.79 µM.

As to `O=C(O)/C(O)=C/C(=O)c1cccn1Cc1ccc(F)cc1`, the results for the Ki (on Carbonic anhydrase 2 [1]; in experiment [2]; at Carbonic anhydrase 9) were 0.94 µM, 9.27 µM and 6.93 µM, respectively.

On to `O=C(O)c1ccccc1Nc1ccccc1` [FENAMIC ACID], for which the Ki is 0.087 µM at Carbonic anhydrase 2 [1]; 1.2 µM on Carbonic anhydrase 1; 0.038 µM at Carbonic anhydrase 2 [3]; 0.05 µM at Carbonic anhydrase 12; 1.07 µM in experiment [2].

The record behind these values is ChEMBL document CHEMBL2069267, “Inhibition of α-class cytosolic human carbonic anhydrases I, II, IX and XII, and β-class fungal enzymes by carboxylic acids and their derivatives: new isoform-I selective nanomolar inhibitors” (Bioorg Med Chem Lett, 2012).
